Measurements: ChEMBL document CHEMBL5329156, “Discovery and development of novel substituted monohydrazides as potent antifungal agents” (RSC Med Chem, 2023)
≈ marks a conversion by molar mass, not a printed value.

How the values were obtained:
[1] = tested on: [Candida] auris; assay: Antifungal activity against Candida auris AR Bank # 390 assessed as fungal growth inhibition by double dilution method; format: functional; conditions: Candidozyma auris
Procedure, shortened: (§1)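 Broth microdilution after CLSI M27-A3/M38-A2 with minor changes. Single colony grown overnight in YPD at 35 °C, 200 rpm. Compound final range 0.06-31.3 µg/mL; incubated 48 h at 35 °C.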

[2] = tested on: Candida albicans; assay: Antifungal activity against Candida albicans ATCC 10231 assessed as fungal growth inhibition by double dilution method; format: functional; procedure, shortened: as §1
[3] = tested on: Candida albicans; assay: Antifungal activity against itraconazole/fluconazole susceptible Candida albicans ATCC MYA-2876 assessed as fungal growth inhibition by double dilution method; format: functional
Procedure, shortened: (§2)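 Broth microdilution after CLSI M27-A3/M38-A2 with minor modifications. A single colony was grown overnight in YPD at 35 °C with shaking at 200 rpm. Cells were mixed 1:1 with compound (final 0.06-31.3 µg/mL, from DMSO stocks) and incubated 48 h at 35 °C.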

[4] = tested on: Aspergillus fumigatus; assay: Antifungal activity against Aspergillus fumigatus NRRL 5109 assessed as fungal growth inhibition by double dilution method; format: functional
[5] = tested on: Nakaseomyces glabratus; assay: Antifungal activity against Candida glabrata ATCC 22019 assessed as fungal growth inhibition by double dilution method; format: functional; procedure, shortened: as §1
[6] = tested on: HepG2; assay: Cytotoxicity against human HepG2 cells assessed as reduction in cell viability upto 31.3 microg/ml; format: toxicity, cell-based; conditions: dose < 31.3 µg/ml
Procedure, shortened: (§3)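 Cells in DMEM with 10% FBS and 1% Pen/Strep, seeded at 10,000 cells/well and held overnight at 37 °C, 5% CO2. Compounds added at final 31.3-0.12 µg/mL (0.05% DMSO vehicle) for 24 h. Resazurin then added for 6 h; fluorescence read at ex 560/em 590. Triton X-100 1% as positive control; values normalized to vehicle. Run in quadruplicate.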

[7] = tested on: Candida albicans; assay: Antifungal activity against itraconazole/fluconazole resistant Candida albicans ATCC 90819 assessed as fungal growth inhibition by double dilution method; format: functional; procedure, shortened: as §2
[8] = tested on: [Candida] auris; assay: Antifungal activity against Candida auris AR Bank # 389 assessed as fungal growth inhibition by double dilution method; format: functional; conditions: Candidozyma auris; procedure, shortened: as §1
[9] = tested on: Candida duobushaemulonii; assay: Antifungal activity against Candida duobushaemulonii AR Bank # 391 assessed as fungal growth inhibition by double dilution method; format: functional; conditions: Candidozyma duobushaemuli; procedure, shortened: as §1
[10] = tested on: [Candida] auris; assay: Antifungal activity against Candida auris AR Bank # 383 assessed as fungal growth inhibition by double dilution method; format: functional; conditions: Candidozyma auris; procedure, shortened: as §1
[11] = tested on: [Candida] auris; assay: Antifungal activity against Candida auris AR Bank # 382 assessed as fungal growth inhibition by double dilution method; format: functional; conditions: Candidozyma auris; procedure, shortened: as §1
[12] = tested on: Candida duobushaemulonii; assay: Antifungal activity against Candida duobushaemulonii AR Bank # 394 assessed as fungal growth inhibition by double dilution method; format: functional; conditions: Candidozyma duobushaemuli; procedure, shortened: as §1
[13] = tested on: [Candida] auris; assay: Antifungal activity against Candida auris AR Bank # 388 assessed as fungal growth inhibition by double dilution method; format: functional; conditions: Candidozyma auris; procedure, shortened: as §1
[14] = tested on: Aspergillus terreus; assay: Antifungal activity against Aspergillus terreus ATCC MYA-3633 assessed as fungal growth inhibition by double dilution method; format: functional
[15] = tested on: [Candida] haemuloni; assay: Antifungal activity against Candida haemulonii AR Bank # 395 assessed as fungal growth inhibition by double dilution method; format: functional; conditions: Candidozyma haemuli; procedure, shortened: as §1
[16] = tested on: Saccharomyces cerevisiae; assay: Antifungal activity against Saccharomyces cerevisiae AR Bank # 400 assessed as fungal growth inhibition by double dilution method; format: functional; procedure, shortened: as §1
[17] = tested on: Clavispora lusitaniae; assay: Antifungal activity against Clavispora lusitaniae AR Bank # 398 assessed as fungal growth inhibition by double dilution method; format: functional; procedure, shortened: as §1
[18] = tested on: [Candida] auris; assay: Antifungal activity against Candida auris AR Bank # 386 assessed as fungal growth inhibition by double dilution method; format: functional; conditions: Candidozyma auris; procedure, shortened: as §1
[19] = tested on: [Candida] auris; assay: Antifungal activity against Candida auris AR Bank # 385 assessed as fungal growth inhibition by double dilution method; format: functional; conditions: Candidozyma auris; procedure, shortened: as §1
[20] = tested on: Nakaseomyces glabratus; assay: Antifungal activity against Candida glabrata ATCC 2001 assessed as fungal growth inhibition by double dilution method; format: functional; procedure, shortened: as §1
[21] = tested on: [Candida] auris; assay: Antifungal activity against Candida auris AR Bank # 0384 assessed as fungal growth inhibition by double dilution method; format: functional; conditions: Candidozyma auris; procedure, shortened: as §1
[22] = tested on: Candida albicans; assay: Antifungal activity against Candida albicans ATCC 64124 assessed as fungal growth inhibition by double dilution method; format: functional; procedure, shortened: as §2
[23] = tested on: Saccharomyces cerevisiae; assay: Antifungal activity against Saccharomyces cerevisiae AR Bank # 399 assessed as fungal growth inhibition by double dilution method; format: functional; procedure, shortened: as §1
[24] = tested on: Pichia kudriavzevii; assay: Antifungal activity against Pichia kudriavzevii AR Bank # 397 assessed as fungal growth inhibition by double dilution method; format: functional; procedure, shortened: as §1
[25] = tested on: Candida albicans; assay: Antifungal activity against itraconazole/fluconazole resistant Candida albicans ATCC MYA-1237 assessed as fungal growth inhibition by double dilution method; format: functional; procedure, shortened: as §2
[26] = tested on: Kodamaea ohmeri; assay: Antifungal activity against Kodamaea ohmeri AR Bank # 396 assessed as fungal growth inhibition by double dilution method; format: functional; procedure, shortened: as §1
[27] = tested on: [Candida] auris; assay: Antifungal activity against Candida auris AR Bank # 0390 assessed as fungal growth inhibition by double dilution method; format: functional; conditions: Candidozyma auris; procedure, shortened: as §1
[28] = tested on: [Candida] auris; assay: Antifungal activity against Candida auris AR Bank # 381 assessed as fungal growth inhibition by double dilution method; format: functional; conditions: Candidozyma auris; procedure, shortened: as §1
[29] = tested on: Pichia kudriavzevii; assay: Antifungal activity against Pichia kudriavzevii ATCC 6258 assessed as fungal growth inhibition by double dilution method; format: functional; procedure, shortened: as §1
[30] = tested on: Candida albicans; assay: Antifungal activity against itraconazole/fluconazole resistant Candida albicans ATCC MYA-1003 assessed as fungal growth inhibition by double dilution method; format: functional; procedure, shortened: as §2
[31] = tested on: [Candida] auris; assay: Antifungal activity against Candida auris AR Bank # 387 assessed as fungal growth inhibition by double dilution method; format: functional; conditions: Candidozyma auris; procedure, shortened: as §1
[32] = tested on: [Candida] haemuloni; assay: Antifungal activity against Candida haemulonii AR Bank # 393 assessed as fungal growth inhibition by double dilution method; format: functional; conditions: Candidozyma haemuli; procedure, shortened: as §1
[33] = tested on: Aspergillus fumigatus; assay: Antifungal activity against Aspergillus fumigatus NRRL 6113 assessed as fungal growth inhibition by double dilution method; format: functional
[34] = tested on: Aspergillus flavus; assay: Antifungal activity against Aspergillus flavus ATCC MYA-3631 assessed as fungal growth inhibition by double dilution method; format: functional
[35] = tested on: [Candida] auris; assay: Antifungal activity against Candida auris AR Bank # 384 assessed as fungal growth inhibition by double dilution method; format: functional; conditions: Candidozyma auris; procedure, shortened: as §1
[36] = tested on: Candida albicans; assay: Antifungal activity against itraconazole/fluconazole susceptible Candida albicans ATCC MYA-2310 assessed as fungal growth inhibition by double dilution method; format: functional; procedure, shortened: as §2
[37] = tested on: Aspergillus nidulans; assay: Antifungal activity against Aspergillus nidulans ATCC 38163 assessed as fungal growth inhibition by double dilution method; format: functional
[38] = tested on: HEK293; assay: Cytotoxicity against human HEK-293 cells assessed as reduction in cell viability at 31.3 microg/ml; format: toxicity, cell-based; conditions: dose 31.3 µg/ml; procedure, shortened: as §3
[39] = tested on: Cryptococcus neoformans; assay: Antifungal activity against Cryptococcus neoformans ATCC MYA-895 assessed as fungal growth inhibition by double dilution method; format: functional; procedure, shortened: as §1
[40] = tested on: Aspergillus fumigatus; assay: Antifungal activity against Aspergillus fumigatus NRRL 163 assessed as fungal growth inhibition by double dilution method; format: functional
[41] = tested on: J774.A1; assay: Cytotoxicity against J774A.1 cells assessed as reduction in cell viability at 31.3 microg/ml; format: toxicity, cell-based; conditions: mouse, dose 31.3 µg/ml; procedure, shortened: as §3
[42] = tested on: Candida duobushaemulonii; assay: Antifungal activity against Candida duobushaemulonii AR Bank # 392 assessed as fungal growth inhibition by double dilution method; format: functional; conditions: Candidozyma duobushaemuli; procedure, shortened: as §1

In the case of `O=C(NNc1cccc(Cl)c1)c1cnccn1`, the MIC [1] is reported as 0.49 µg/mL (≈ 1.97 µM), the MIC [2] is reported as 0.24 µg/mL (≈ 0.965 µM) and the MIC [3] is reported as 1.95 µg/mL (≈ 7.84 µM). For the same molecule, the MIC [4] was greater than 31.3 µg/mL, the MIC [5] was 1.95 µg/mL (≈ 7.84 µM) and the Activity [6] was “Non-Toxic”. For the same molecule, the MIC [7] was 3.9 µg/mL (≈ 15.7 µM), the MIC [8] was 0.24 µg/mL (≈ 0.965 µM) and the MIC [9] was 0.24 µg/mL (≈ 0.965 µM). The MIC [10] was 0.24 µg/mL (≈ 0.965 µM), the MIC [11] was 0.12 µg/mL (≈ 0.483 µM) and the MIC [12] was 0.12 µg/mL (≈ 0.483 µM). It also gave an MIC [13] of 0.24 µg/mL (≈ 0.965 µM), an MIC [14] of 0.98 µg/mL (≈ 3.94 µM) and an MIC [15] of 0.24 µg/mL (≈ 0.965 µM). For the same molecule, the MIC [16] was 0.98 µg/mL (≈ 3.94 µM), the MIC [17] was 0.49 µg/mL (≈ 1.97 µM) and the MIC [18] was no more than 0.06 µg/mL. For the same molecule, the MIC [19] was 0.24 µg/mL (≈ 0.965 µM), the MIC [20] was 3.9 µg/mL (≈ 15.7 µM) and the MIC [21] was 1.95 µg/mL (≈ 7.84 µM). The MIC [22] was 1.95 µg/mL (≈ 7.84 µM), the MIC [23] was 0.98 µg/mL (≈ 3.94 µM) and the MIC [24] was 0.12 µg/mL (≈ 0.483 µM). It also gave an MIC [25] of 0.98 µg/mL (≈ 3.94 µM), an MIC [26] of 0.12 µg/mL (≈ 0.483 µM) and an MIC [27] of 0.98 µg/mL (≈ 3.94 µM). For the same molecule, the MIC [28] was 0.49 µg/mL (≈ 1.97 µM), the MIC [29] was 0.24 µg/mL (≈ 0.965 µM) and the MIC [30] was 0.98 µg/mL (≈ 3.94 µM). The MIC [31] was 0.24 µg/mL (≈ 0.965 µM), the MIC [32] was 0.24 µg/mL (≈ 0.965 µM) and the MIC [33] was greater than 31.3 µg/mL. The MIC [34] was greater than 31.3 µg/mL, the MIC [35] was 0.98 µg/mL (≈ 3.94 µM) and the MIC [36] was 7.8 µg/mL (≈ 31.4 µM). For the same molecule, the MIC [37] was 0.98 µg/mL (≈ 3.94 µM), the Activity [38] was “Non-Toxic” and the MIC [39] was 0.24 µg/mL (≈ 0.965 µM). For the same molecule, the MIC [40] was greater than 31.3 µg/mL, the Activity [41] was “Non-Toxic” and the MIC [42] was 0.12 µg/mL (≈ 0.483 µM).
